High-throughput results from PubChem BioAssay.
OXTR potentiate: human OXTR potentiation; P30559; CHO-OTR cells, Fluo-8 calcium fluorescence, potentiator mode; 0% = oxytocin EC15, 100% = EC100; activation, % at 3 µM; hit rate 0.061% among 320,000; AID 2445;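 active means activation above that plate's cutoff, the mean activation of tested compounds plus 3 SD, cut at about 6.6% in these data, passing the limit was not always enough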;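 further: 100% uses oxytocin at 75 nM as the full agonist control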
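test system = CHO-OTR cells, human receptor | compound = single-point 3.0 µM | schedule = 6 min compound pre-incubation at room temperature, 100 s kinetic read | signal = Fluo-8 no-wash calcium dye fluorescence, excitation 470-495 nm, emission 515-575 nm | repeats = single well per compound, singlicate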
V1aR counter: V1a receptor agonism, counter-screen for OXTR agonists | P37288 | CHO-V1R cells, Fluo-8 calcium fluorescence, agonist mode; 0% DMSO, 100% 3 nM vasopressin | activation, % at 3 µM | hit rate 0.25% among 320,000 | AID 2797;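 active means activation above the mean activation of all tested compounds plus 3 SD, per screening run, cut at about 20% in these data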;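 further: signal is peak over basal fluorescence ratio across a 100 second FLIPR read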
Target sequence (P37288 whole entry, looked up): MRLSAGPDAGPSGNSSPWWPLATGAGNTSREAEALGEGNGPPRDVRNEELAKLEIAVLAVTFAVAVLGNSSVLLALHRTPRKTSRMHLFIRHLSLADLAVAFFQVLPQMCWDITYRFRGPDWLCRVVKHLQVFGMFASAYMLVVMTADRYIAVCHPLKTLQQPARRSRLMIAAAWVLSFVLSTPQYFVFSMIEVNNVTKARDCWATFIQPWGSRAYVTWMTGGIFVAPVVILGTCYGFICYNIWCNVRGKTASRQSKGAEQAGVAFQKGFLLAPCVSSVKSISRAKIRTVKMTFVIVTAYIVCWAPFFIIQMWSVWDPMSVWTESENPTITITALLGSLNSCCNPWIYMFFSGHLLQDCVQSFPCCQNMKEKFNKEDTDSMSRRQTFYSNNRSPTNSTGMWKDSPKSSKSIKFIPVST
OX1R antag-1: antagonists of human orexin 1 receptor (OX1R); O43613; OX1R-expressing cells, FRET antagonist read-out; inhibition, % at 6.6 µM; hit rate 1.8% among 330,000; AID 485270; in the data active means inhibition mostly above about 38%, no sharp cut-off; inactive means mostly below about 40%;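 further: 0% = agonist challenge alone and 100% = reference antagonist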
OXTR ag: human OXTR agonism; P30559; CHO-OTR cells, Fluo-8 calcium fluorescence; normalized: DMSO 0%, oxytocin 100%; activation, % at 3 µM; hit rate 0.32% among 320,000; AID 2435;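 active means activation above the mean of all tested compounds plus 3 SD, cutoff set per screening run, cut at about 20% in these data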;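 further: peak over basal fluorescence ratio from a 100 s FLIPR kinetic read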
OX1R antag-2: human HCRTR1 antagonism; O43613; CHO/OX1R cells, Fluo-8 calcium fluorescence, orexin A; inhibition, % at 5 µM; hit rate 0.43% among 330,000; AID 434989;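 active means inhibition above its plate's threshold, mean inhibition of all tested compounds on the plate plus 3 SD, cut at about 37% in these data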;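 further: 0% = orexin A challenge wells and 100% = SB-334867-A antagonist wells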
CHO parental Ca: counter-screen for OX1R antagonists: effect in parental CHO cells; parental CHO-K1, ATP-induced calcium, Fluo-8 fluorescence; inhibition, % at 5.6 µM; hit rate 0.63% among 330,000; AID 463079;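 active means inhibition above that plate's mean sample inhibition plus 3 SD, cut at about 26% in these data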;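 further: 0% = ATP-challenged DMSO wells and 100% = DMSO wells without ATP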
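material = parental CHO cells | also added = ATP as calcium-mobilizing challenge | dosing = single point at 5.6 µM | detection = intracellular calcium via Fluo-8 no-wash fluorescent dye | read-out = % inhibition | benchmarks = low control ATP plus DMSO, high control DMSO only | repeats = one well per compound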
* = called active by the depositor. Shown are actives, neighbours in structure and some others; about 2.6% of the full set was active somewhere.

SMILES	OXTR potentiate	V1aR counter	OX1R antag-1	OXTR ag	OX1R antag-2	CHO parental Ca
N#CC1=C(N)Oc2cc3ccccc3cc2C1c1cccnc1 (centres undefined)	-1.2	0.4	25.0	0.1	-16.2	-16.8
COc1ccc(C2=CN(Cc3ccccc3)CCC2=O)cc1	-2.7	7.3	14.6	7.3	-5.4	-12.4
CN1CCN(c2ccc(C(F)(F)F)cc2NC(=O)Nc2ccccc2)CC1	-24.4	32.5*	-6.4	34.4*	17.1	27.0
CN1C[C@H](C(=O)N[C@]2(C)O[C@@]3(O)[C@@H]4CCCN4C(=O)[C@H](Cc4ccccc4)N3C2=O)CC2c3cccc4[nH]cc(c34)C[C@H]21 (some centres undefined)	-1.0	1.0	14.8	-0.1	-20.9	-6.5
CN(C)C(CNC(=O)c1ccc2c(c1)S(=O)(=O)c1ccccc1C2=O)c1ccco1 (centres undefined)	-22.8	-0.5	74.3*	0.0	-26.2	-18.0
Cc1cccc(-n2c(SCC(=O)N3CCCC3)nc3n[nH]c(C)c3c2=N)c1	2.4	-1.5	35.6*	-1.4	12.2	-27.6
CC1CCCC(C)N1C(=O)Cn1cnc2cc([N+](=O)[O-])ccc2c1=O (centres undefined)	-12.4	0.9	114.0*	0.6	-12.7	-24.4
CCN(CC)c1ccc(/C=N/NC(=O)c2cccc(S(=O)(=O)N3CCOCC3)c2)c(O)c1	-7.1	1.7	66.3*	-0.6	-6.6	-10.9
O=c1/c(=C/c2ccco2)sc2n1CN(c1cccc(Br)c1)CN=2	-8.7	0.6	56.2	0.0	-18.6	5.8
Cn1cc(C(=O)N/N=C/c2cccc([N+](=O)[O-])c2)c2ccccc21	-8.6	-1.5	43.2*	-1.9	8.9	-17.2
Cc1cc(C(=O)NC2CCCc3c2cnn3-c2cccc(C)c2C)no1 (centres undefined)	-13.6	7.7	23.0	4.9	-4.9	6.6
O=C1NC(Cc2ccccc2)c2nc3cc(F)ccc3c(=O)n2-c2ccccc21 (centres undefined)	-2.5	1.5	2.1	-0.7	-13.3	3.4
COc1ccc(-c2sc3ccc(-c4ccc5c(c4)OCO5)cc3c2-c2ccc(OC)nc2)cc1	1.6	0.3	4.7	1.6	-4.9	2.0
O=C(Nc1ccccc1Cl)N1CCCN(c2nc(-c3ccccc3)ns2)CC1	-6.6	6.1	74.1*	7.5	15.0	0.6
O=C(CN1CCN(c2ccccc2O)CC1)Nc1cc([N+](=O)[O-])ccc1Cl	-5.7	0.6	57.9*	1.3	-5.5	-18.7
CCOc1ccccc1C(=O)Nc1cccc2ccccc12	-2.2	-1.6	52.7*	-2.3	-14.9	-8.6
O=C(COC(=O)C1CC2C=CC1C2)Nc1c(Br)cc([N+](=O)[O-])cc1Br (centres undefined)	-2.6	0.5	18.3	-1.1	-13.1	-7.6
CC1CCCCC1NC(=O)CN(C)S(=O)(=O)c1cccc2cccnc12 (centres undefined)	-10.7	-0.3	10.7	-0.9	-19.5	-9.5
COc1ccc(-c2cc3c(=O)n(CC(=O)NCCCN4CCC(Cc5ccccc5)CC4)ncn3n2)cc1	-7.3	7.5	17.9	5.3	14.9	39.6*
CCOC(=O)c1sc(NC(=O)CSc2n[nH]c(-c3ccccc3)n2)c(C#N)c1C	-19.0	11.9	39.1	13.6	46.0*	40.4*
CCc1ccc(NC(=O)C2CCCN2S(=O)(=O)c2ccc3c(c2)C(C)(C)C(=O)N3C)cc1 (centres undefined)	-10.3	0.1	1.1	-0.9	-2.0	-31.6
CCOC(OCC)c1cn(Cc2ccc3c(c2)C(=O)c2ccccc2C3=O)nn1	1.9	2.2	76.2*	1.3	-14.9	-9.3
CCN(CC)c1ccc(/C=C/c2ccc3ccc(OC)cc3[n+]2CC)cc1	-23.6	5.8	33.3	10.8	27.8	58.8*
O=C(NCCCn1ccnc1)/C(=C\c1cccnc1)NC(=O)c1ccccc1F	-5.6	0.0	0.9	0.1	-1.6	-5.6
Cc1ccc(CNc2ncnc3cc(Cl)ccc23)cc1	-19.2	6.2	31.4	14.8	-16.4	35.4*
SMILES	OXTR potentiate	V1aR counter	OX1R antag-1	OXTR ag	OX1R antag-2	CHO parental Ca
Cc1cccc(-n2ncc3c2CCCC3NC(=O)C2CCOCC2)c1C (centres undefined)	-7.5	7.0	12.6	3.5	-8.7	-14.0
Cc1ccc2oc(-c3cccc(NC(=O)c4ccccn4)c3)nc2c1	-2.4	-0.2	68.0*	-2.0	-42.2	-3.6
CN(c1ccccc1)S(=O)(=O)c1ccc(C(=O)N2CCCC2)cc1	-8.2	0.2	9.5	0.1	-15.3	-5.8
COc1ccc(NC(=O)[C@@H]2CCCN2S(=O)(=O)c2ccc(Cl)cc2)cc1	-0.9	-1.1	21.9	0.3	4.5	-11.5
O=C(c1ccc([N+](=O)[O-])s1)N1CCCc2ccccc21	-5.5	-1.1	67.4*	-2.2	-6.5	-8.6
COc1cccc(N2CCN(c3ncnc4c3cnn4-c3ccc(C)cc3C)CC2)c1	-8.7	5.2	43.4*	0.9	38.9	42.4*
Clc1ccc2c(N/N=C/c3cccnc3)ccnc2c1	-1.6	0.2	34.9	-0.3	-21.8	-6.5
O=C(O)c1ccccc1/C=N/Nc1ccc(S(=O)(=O)N2CCOCC2)cc1[N+](=O)[O-]	-0.7	-0.2	56.3	-0.5	1.3	-12.1
O=[N+]([O-])c1ccc(Sc2nc3ccccc3o2)c([N+](=O)[O-])c1	-2.7	-0.9	36.8*	-0.8	7.5	15.2
COc1nc(Nc2ccccc2F)nc(OC)n1	-2.5	-1.1	1.2	-1.0	-1.4	-1.8
O=C(Nc1ccc2c(c1)OCO2)C1CC(=O)N(c2ccc(F)cc2)C1 (centres undefined)	-3.6	0.0	4.5	-0.2	-17.4	8.1
O=C(CCCO)NNc1c2ccccc2nc2ccccc12	-2.2	0.3	13.2	0.7	-4.1	-1.2
CCOC(=O)c1oc2ccc(Cl)cc2c1NC(C)=O	6.3	-0.4	2.4	-0.5	-22.0	-2.9
O=C(Nc1nccs1)c1cn(-c2ccccc2)nc1-c1ccccc1	-6.8	0.0	44.0	-0.8	-24.0	-17.6
CN(C(=O)COC(=O)c1ccccc1NCCO)C1CCS(=O)(=O)C1 (centres undefined)	2.7	0.4	3.3	0.1	-0.2	-3.3
CN1/C(=C\C(=O)c2ccco2)C(C)(C)c2ccccc21	-4.1	0.5	32.6	-2.4	21.4	70.9*
CN(C)c1ccc(-c2nn3c(-c4ccccc4Cl)nnc3s2)cc1	-7.2	-1.8	58.6*	-1.6	10.6	6.2
CC(C)OCCCNC1=C(Cl)C(=O)c2ccccc2C1=O	-5.1	-2.0	68.6*	-3.1	-17.5	-6.7
CCOc1ccc(/C=C2\CCCc3c2nc2ccccc2c3C(=O)O)cc1OC	-17.3	134.8*	81.8*	100.2*	30.4	29.7*
O=C(O)c1cccc(-n2c(/C=C/c3ccccc3)nc3ccccc3c2=O)c1	-9.8	0.8	9.1	0.4	-12.8	1.6
Cc1ccc(/C=C/C(=O)OCC(=O)Nc2cccc(S(=O)(=O)N(C)C)c2)o1	-6.6	3.2	10.5	1.6	-11.6	-22.2
CCOc1ccc(-c2nc(-c3cccs3)c(CC(=O)O)s2)cc1OC	-0.7	-0.1	38.1*	-0.9	-6.6	-3.7
